Published values pooled from the literature.
Each line is one published result; the experiments were not run side by side.
Target: Insulin-like growth factor 1 receptor (IGF1R, Homo sapiens, UniProt P08069)

`c1cnn2ncc(-c3ccnc(N4CCC45COC5)n3)c2c1` has a remaining binding of 97% (binding; 1 µM).
For `FC(F)(F)Oc1cccc(-c2cnc3ccc(-c4ccncc4)nn23)c1`, the remaining binding was 86% (cell-free assay; competition with immobilised ligand; 5 µM).
`CC(C)CC(=O)N1CCc2nc(-c3ccc(Br)cc3)nc(N(C)Cc3ccccc3)c2C1` gave a remaining binding of 83% (cell-free assay; competition with immobilised ligand; 0.1 µM).
`COc1cnc(Nc2cccc(S(N)(=O)=O)c2)nc1N1CCN(c2ccccc2)C(=O)C1` gave a remaining binding of 100% (binding; competition with immobilised ligand; 1 µM).
`Cn1nc(C(=O)NCc2ccc(C(=O)O)cc2)cc1-c1ccc2[nH]ccc2c1` has a remaining binding of 91% (cell-free assay; competition with immobilised ligand; 0.1 µM).
With `Cc1cnn2ncc(-c3ccnc(N(C)C)n3)c2c1` the remaining binding was 100% (binding; 1 µM).
The remaining binding of `COc1ncc2cc3ccccc3nc2c1C#N` is reported as 86% (cell-free assay; competition with immobilised ligand; 5 µM).
`CN(C)c1nccc(-c2cnc3ncccn23)n1` gave a remaining binding of 89% (binding; 1 µM).
The remaining binding of `O=C(NCCCN1CCOCC1)c1ccc(Nc2nccc(-c3cc4ccccc4s3)n2)cc1` is reported as 100% (binding; competition with immobilised ligand; 1 µM).
With `CC(=O)c1c(NS(C)(=O)=O)c2cc(-c3ccc(Cl)cc3)c(-c3ccc(Cl)cc3Cl)nc2n(C)c1=O` the remaining binding was 100% (cell-free assay; competition with immobilised ligand; 1 µM).
The remaining binding of `O=C(NCCCN1CCOCC1)c1ccc(Nc2ncc(Cl)c(-c3ccc(Cl)s3)n2)cc1` is reported as 44% (binding; competition with immobilised ligand; 1 µM).
`N[C@@H]1CCN(c2nccc(-c3cnn4ncccc34)n2)C1` gave a remaining binding of 99% (binding; 1 µM).
With `CCN1CCN(Cc2ccc(C(=O)Nc3ccc(C)c(Oc4ccc5c(c4)CC(=O)N5)c3)cc2C(F)(F)F)CC1` the remaining binding was 100% (binding; competition with immobilised ligand; 1 µM).
For `O=C(c1ccc(Nc2ncc(Cl)c(-c3ccc(Cl)s3)n2)cc1)N1CCC(N2CCCC2)CC1`, the remaining binding was 19% (binding; competition with immobilised ligand; 1 µM).
For `CN(c1ccnc(CNc2nc(Nc3ccc4c(c3)CC(=O)N4)ncc2C(F)(F)F)n1)S(C)(=O)=O`, the remaining binding was 100% (cell-free assay; competition with immobilised ligand; 1 µM).
`C[C@@H]1CN(c2ccc3ncc(-c4ccc5[nH]nc(C6CC6)c5c4)n3n2)C[C@H](C)O1` gave a remaining binding of 99% (binding; competition with immobilised ligand; 50 nM).
`CCS(=O)(=O)c1cc2cc(C[C@](O)(CC(C)(C)c3ccc(F)cc3C(N)=O)C(F)(F)F)[nH]c2cn1` has a remaining binding of 100% (cell-free assay; competition with immobilised ligand; 1 µM).
`CN(c1nccc(-c2cnn3ncccc23)n1)C1CC1` gave a remaining binding of 93% (binding; 1 µM).
With `CO[C@@H](C)c1c(Nc2ccc([C@H](N(C)C(=O)C3CCS(=O)(=O)CC3)C(F)(F)F)cc2)cnc2cc(Cl)nn12` the remaining binding was 100% (cell-free assay; competition with immobilised ligand; 1 µM).
For `N#Cc1ccccc1CSc1nnc2c(n1)[nH]c1ccccc12`, the remaining binding was 91% (binding; competition with immobilised ligand; 10 µM).
`C[C@H]1CCN(c2nccc(-c3cnn4ncccc34)n2)C1` has a remaining binding of 90% (binding; 1 µM).
With `CCOCCn1cc(C(=O)Nc2ccc(-n3nc(-c4cccnc4)cc3C(F)(F)F)cn2)ccc1=O` the remaining binding was 96% (cell-free assay; competition with immobilised ligand; 1 µM).
The remaining binding of `O=C(Nc1c[nH]nc1C(=O)NC1CCNCC1)c1cc(F)cc(F)c1` is reported as 100% (binding; competition with immobilised ligand; 1 µM).
`F[C@@H]1CCN(c2nccc(-c3cnn4ncccc34)n2)C1` gave a remaining binding of 89% (binding; 1 µM).
With `NS(=O)(=O)c1cc(NC(=O)Cc2ccccc2)ccc1Oc1cccc(Cl)c1` the remaining binding was 100% (cell-free assay; competition with immobilised ligand; 1 µM).
